Each structure is given as a SMILES string.

Data set [1] is described as follows: Stability of the compound in NaOH/THF at room temperature. In kind it is physicochemical. In a few lines: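 SEM-protected compound in 1 M NaOH (10 equiv) in THF at room temperature. Deprotection was monitored for up to 12 h.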
The nature of data set [2]: Half life of the compound in TBAF/THF under reflux.
Data set [3] is described as follows: Half life of the compound in TFA at room temperature. In kind it is physicochemical. The method, boiled down:
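SEM- and Boc-protected compounds in TFA (100 equiv) at room temperature. Deprotection was monitored and reported as the time to half-conversion (T1/2) and the time to full conversion.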

A short description of data set [4]: Half life of the compound in NaOH/THF/MeOH at room temperature. The data set is classed as physicochemical. In a few lines: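 Boc-protected compound in 1 M NaOH (10 equiv) in THF/MeOH at room temperature. Deprotection was followed and reported as T1/2 (half-deprotection time) and the time to complete deprotection.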
A short description of data set [5]: Half life of the compound in HCl/THF at room temperature. In kind it is physicochemical. In a few lines: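 Boc-protected compound in 4 M HCl (10 equiv) in THF at room temperature. Deprotection was followed over time and reported as the time to half-conversion (T1/2) and the time to completion.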
Data set [6] has as its target T1, Prostaglandin E synthase (Homo sapiens, UniProt O14684).
T1 sequence (O14684 whole entry): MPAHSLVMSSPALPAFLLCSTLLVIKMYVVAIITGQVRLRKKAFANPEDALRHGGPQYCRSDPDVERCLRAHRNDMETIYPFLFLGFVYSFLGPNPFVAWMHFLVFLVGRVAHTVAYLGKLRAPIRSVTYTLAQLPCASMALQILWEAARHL
The data set is described as follows: Inhibition of mPGES1 (unknown origin) transfected in HEK293 cells co-expressing COX1 using arachidonic acid as substrate assessed as inhibition of PGE2 production incubated for 30 mins prior to arachidonic acid addition measured after 60 mins by HTRF assay. The data set is classed as cell-based. The method, boiled down: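 Enzyme source was microsomes from HEK293 cells co-transfected with mPGES-1 and COX-1, in 100 mM Tris-HCl pH 8.0 with 5 mM EDTA, 1 mM GSH, phenol and hematin. Compound was added in DMSO (final 1%) and preincubated 30 min at room temperature. Arachidonic acid in 0.1 M KOH started the reaction, which ran 60 min at room temperature. It was stopped with 1 M HCl, neutralized with 1 M NaOH, and PGE2 was quantified by HTRF.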

Take `Cn1c(=O)c2c(nc(-c3ccccc3Cl)n2COCC[Si](C)(C)C)c2ccc(Br)cc21`: the Stability entry in data set [1] is reported as “Stable”. Further, the half-life is 30 min in data set [2] and less than 5 min in data set [3].

`Cn1c(=O)c2c(nc(-c3ccccc3Cl)n2C(=O)OC(C)(C)C)c2ccc(Br)cc21`: the half-life was 15 min in data set [4], 30 min in data set [5] and less than 5 min in data set [3].

As for `Nc1nc2cc(Br)ccc2c2[nH]c(-c3ccccc3Cl)nc12`, in data set [6], the IC50 came to 1070 nM.

For `CNc1nc2cc(Br)ccc2c2nc(-c3ccccc3Cl)[nH]c12`, the IC50 in data set [6] came out at 631 nM.

Regarding `CN(C)c1nc2cc(Br)ccc2c2[nH]c(-c3ccccc3Cl)nc12`, in data set [6], the IC50 was determined as 387 nM.

In the case of `S=c1[nH]c2cc(Br)ccc2c2nc(-c3ccccc3Cl)[nH]c12`, the IC50 in data set [6] is 83 nM.

For the compound `CSc1nc2cc(Br)ccc2c2nc(-c3ccccc3Cl)[nH]c12`, the IC50 in data set [6] turned out to be 31 nM.

For the compound `CCSc1nc2cc(Br)ccc2c2[nH]c(-c3ccccc3Cl)nc12`, in data set [6], the IC50 is 59 nM.

For `Cn1c(=O)c2[nH]c(-c3ccccc3Cl)nc2c2ccc(Br)cc21`, the IC50 in data set [6] came out at 85 nM.

`CCn1c(=O)c2[nH]c(-c3ccccc3Cl)nc2c2ccc(Br)cc21`: the IC50 in data set [6] stood at 106 nM.

On to `O=c1c2[nH]c(-c3ccccc3Cl)nc2c2ccc(Br)cc2n1Cc1ccccc1`, for which the IC50 in data set [6] amounted to 226 nM.

In the case of `Cn1c(-c2ccccc2Cl)nc2c(=O)[nH]c3cc(Br)ccc3c21`, the IC50 in data set [6] was more than 10000 nM.

Regarding `Cn1c(-c2ccccc2Cl)nc2c3ccc(Br)cc3[nH]c(=O)c21`, the IC50 in data set [6] worked out at 9810 nM.

For the compound `O=c1[nH]c2cc(Br)ccc2c2nc(-c3ccccc3Cl)n(Cc3ccccc3)c12`, in data set [6], the IC50 was more than 10000 nM.

Regarding `Cn1c(-c2ccccc2Cl)nc2c3ccc(Br)cc3n(C)c(=O)c21`, the IC50 in data set [6] was more than 10000 nM.

(Values after ChEMBL document CHEMBL2346636, “Synthesis and biological evaluation of substituted imidazoquinoline derivatives as mPGES-1 inhibitors” (Bioorg Med Chem, 2013).)
